Assay results published in paper PMC4878416 (Diabetes, 2016).

How the values were obtained:
intact human islets = format: cell-based; details: intact islets of three donors, 1 μmol/L, 6 days
Summary of the method: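 Intact islets from three donors received DMSO or 1 μmol/L test compound for 6 days, and expression was averaged geometrically. Fold changes were regressed by five-dimensional least squares against published expression data from sorted α, β, acinar, large-duct, small-duct and uncharacterised islet cells to estimate cell-mass changes. Significance was assessed by randomising the assignment of sorted replicate samples to cell types.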

[1] = system: α-cells of human islet grafts; assay: α-cell proliferation in human islets grafted under the mouse kidney capsule; format: in vivo; details: 0.25 mg/kg/BW i.p. twice a week for 3 weeks
DYRK1B = DYRK1B (Homo sapiens, UniProt Q9Y463); assay: Human kinome profiling, DYRK1B; format: biochemical
Sequence of DYRK1B (Q9Y463 whole entry): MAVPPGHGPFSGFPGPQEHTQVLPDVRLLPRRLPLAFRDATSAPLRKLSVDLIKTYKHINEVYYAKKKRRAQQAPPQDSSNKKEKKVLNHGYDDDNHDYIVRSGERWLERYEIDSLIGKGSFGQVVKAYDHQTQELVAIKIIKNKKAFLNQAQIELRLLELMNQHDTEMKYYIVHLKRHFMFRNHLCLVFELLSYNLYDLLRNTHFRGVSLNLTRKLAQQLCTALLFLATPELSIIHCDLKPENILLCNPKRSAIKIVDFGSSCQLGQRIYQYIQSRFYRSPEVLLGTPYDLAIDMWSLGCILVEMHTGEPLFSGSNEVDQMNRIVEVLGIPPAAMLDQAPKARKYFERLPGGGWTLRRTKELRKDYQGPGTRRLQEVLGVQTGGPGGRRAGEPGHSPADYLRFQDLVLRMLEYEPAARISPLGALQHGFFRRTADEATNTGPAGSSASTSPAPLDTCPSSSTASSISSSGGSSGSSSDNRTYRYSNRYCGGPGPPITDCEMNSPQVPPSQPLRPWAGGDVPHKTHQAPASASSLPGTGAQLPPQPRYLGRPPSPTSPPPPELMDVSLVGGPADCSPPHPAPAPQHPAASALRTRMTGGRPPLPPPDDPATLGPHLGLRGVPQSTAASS
Summary of the method: (§1)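 Human kinases profiled by commercial providers under their standard protocols; ATP within 15 μmol/L of the apparent KM for each enzyme.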

CLK1 = CLK1 (Homo sapiens, UniProt P49759); assay: Human kinome profiling, CLK1; format: biochemical
Sequence of CLK1 (P49759 whole entry): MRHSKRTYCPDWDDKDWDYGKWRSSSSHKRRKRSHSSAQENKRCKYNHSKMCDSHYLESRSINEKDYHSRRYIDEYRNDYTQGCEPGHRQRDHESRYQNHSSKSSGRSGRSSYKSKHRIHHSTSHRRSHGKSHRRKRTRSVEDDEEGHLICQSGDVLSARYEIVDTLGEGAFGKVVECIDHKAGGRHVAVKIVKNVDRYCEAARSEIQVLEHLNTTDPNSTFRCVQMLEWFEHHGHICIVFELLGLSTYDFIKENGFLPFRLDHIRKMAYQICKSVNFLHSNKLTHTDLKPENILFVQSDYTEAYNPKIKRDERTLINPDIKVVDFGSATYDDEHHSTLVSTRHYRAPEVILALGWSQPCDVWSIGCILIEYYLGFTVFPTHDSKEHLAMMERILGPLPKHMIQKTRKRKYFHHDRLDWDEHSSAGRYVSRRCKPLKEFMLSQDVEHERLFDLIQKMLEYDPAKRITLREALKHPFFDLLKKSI
Summary of the method: as §1

primary rat neurons = assay: Proliferation of primary rat neurons in culture; format: cell-based
[2] = system: human islet cells (all cell types); assay: Proliferation of other cell types in the heterogeneous human islet cell culture; format: cell-based
DYRK4 = biological target: T1, DYRK4 (Homo sapiens, UniProt Q9NR20); assay: Human kinome profiling, DYRK4; format: biochemical
T1 sequence (Q9NR20 1-520): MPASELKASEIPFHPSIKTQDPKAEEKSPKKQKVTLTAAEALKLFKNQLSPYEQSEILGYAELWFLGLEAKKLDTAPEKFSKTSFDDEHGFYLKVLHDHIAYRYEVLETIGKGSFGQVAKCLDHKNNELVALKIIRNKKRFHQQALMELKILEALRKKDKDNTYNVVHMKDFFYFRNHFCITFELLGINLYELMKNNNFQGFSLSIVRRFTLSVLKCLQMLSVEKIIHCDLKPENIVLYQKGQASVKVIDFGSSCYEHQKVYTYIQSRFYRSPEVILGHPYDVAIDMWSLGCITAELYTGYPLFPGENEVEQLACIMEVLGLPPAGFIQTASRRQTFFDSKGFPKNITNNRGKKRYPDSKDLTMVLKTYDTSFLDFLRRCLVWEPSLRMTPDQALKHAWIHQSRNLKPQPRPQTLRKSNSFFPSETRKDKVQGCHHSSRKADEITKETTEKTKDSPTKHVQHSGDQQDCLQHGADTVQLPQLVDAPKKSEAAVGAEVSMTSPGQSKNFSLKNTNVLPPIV
Summary of the method: as §1

human β-cells = format: in vivo; details: 0.25 mg/kg/BW i.p. twice a week for 3 weeks, vs vehicle
Summary of the method: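 NSG mice (male, 8–10 weeks old) were grafted with 1,000 IEQ of human islets under the kidney capsule. From 1 week post-graft they received test compound (0.25 mg/kg i.p., 50% DMSO) or vehicle twice weekly for 3 weeks, followed by BrdU 100 mg/kg i.p. for 3 days and sacrifice at 6 h. Graft sections were co-stained for insulin or PDX-1 with BrdU, Ki67 or pHH3. 1,000–2,000 β-cells were counted per animal; n = 3–4; mean ± SEM; unpaired t test.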

`Nc1ncnc2c1c(I)cn2[C@@H]1O[C@H](CO)[C@@H](O)[C@H]1O` [5-IT, 5-iodotubercidin] was tested. Which “increase in α-cell mass predicted by gene expression results” value (intact human islets; 95% CI 4.6–7.5) did it give?
Its value is 6.1%.

What about the “β-cell mass increase that could account for gene expression changes” value (intact human islets; 95% CI 5.8–9.2) of the same compound?
Its value is 7.5%.

What about the “α-cell proliferation in human islet grafts, treated vs nontreated” value [1] of the same compound?
Its value is “no significant alterations”.

And the “remaining activity DYRK1B” value (DYRK1B; 100 nmol/L)?
The value was less than 10%.

What about the IC50 (DYRK1B; read-out: IC50 DYRK1B, ATP within 15 μmol/L of apparent KM) of the same compound?
Its IC50 is 0.01 µM.

What about the “remaining activity CLK1” value (CLK1; 100 nmol/L) of the same compound?
The value was less than 10%.

What about the IC50 (CLK1; read-out: IC50 CLK1, ATP within 15 μmol/L of apparent KM) of the same compound?
Its IC50 is 0.036 µM.

What about the “effect on primary rat neurons in culture” value (primary rat neurons) of the same compound?
Its value is “no effect”.

What about the “proliferation of all cell types in the heterogeneous culture system” value [2] of the same compound?
Its value is “did not induce proliferation of all cell types”.

And the “remaining activity DYRK4” value (DYRK4; 100 nmol/L)?
Its value is less than 10%.

What about the IC50 (DYRK4; read-out: IC50 DYRK4, ATP within 15 μmol/L of apparent KM) of the same compound?
The IC50 was 0.129 µM.

And the “increase in BrdU incorporation in β-cells of human islet grafts” value (human β-cells; P < 0.01)?
Its value is “approximately fivefold”.

And the “increase in Ki67 staining of β-cells of human islet grafts” value (human β-cells; P < 0.05)?
The value was “approximately sixfold”.

And the “increase in PDX1/BrdU double-positive cells in human islet grafts” value (human β-cells; P < 0.05)?
The value was “approximately fourfold”.

And the “increase in PDX1/Ki67 double-positive cells in human islet grafts” value (human β-cells; P < 0.05)?
The value was “approximately sixfold”.

And the “increase in pHH3 immunostaining of β-cells of human islet grafts” value (human β-cells; P < 0.05)?
The value was roughly 10 fold.
